SIRT5 inh – blocks human SIRT5 desuccinylation of peptide; Q9NXA8; Purified SirT5, succinyl-peptide AMC, trypsin-coupled fluorescence; inhibition, % at 15 µM; actives 1.1% (n = 330,000); in the data active = inhibition above about 15%; inconclusive = no clear call, values can overlap the other calls
Target sequence (Q9NXA8 whole entry, looked up): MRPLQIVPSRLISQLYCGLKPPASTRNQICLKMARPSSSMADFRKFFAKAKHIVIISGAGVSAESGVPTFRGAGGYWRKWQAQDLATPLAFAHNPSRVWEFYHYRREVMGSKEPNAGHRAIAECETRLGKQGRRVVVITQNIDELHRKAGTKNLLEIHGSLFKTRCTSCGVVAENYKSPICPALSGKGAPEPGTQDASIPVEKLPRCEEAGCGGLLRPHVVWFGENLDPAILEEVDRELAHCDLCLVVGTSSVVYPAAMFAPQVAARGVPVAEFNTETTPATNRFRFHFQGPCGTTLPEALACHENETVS
S100A4 MyoIIA – blocks human S100A4 binding to myosin IIA peptide; P26447; S100A4/TAMRA-MyoIIA peptide fluorescence polarization; inhibition, % at 10.7 µM; actives 0.14% (n = 360,000); AID 652163;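 active = mean inhibition of at least 70% across replicates, with every replicate also reaching that level; inconclusive = mean inhibition reaches 70% but some replicates fall short; inactive = mean inhibition below 70%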
Target sequence (P26447 whole entry, looked up): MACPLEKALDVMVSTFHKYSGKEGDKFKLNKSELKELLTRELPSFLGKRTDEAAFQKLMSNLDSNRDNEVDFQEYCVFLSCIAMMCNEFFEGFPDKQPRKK
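Material: human S100A4 monomer with TAMRA-labelled myosin IIA peptide; buffer or medium: HEPES pH 7.2 with CaCl2, KCl, NaCl, DTT, Triton; compound dosing: one concentration per compound; schedule: 5 min incubation before reading; benchmarks: neutral control DMSO, positive control TFP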
MLL AF4-AF9 inh – MLL-AF4/AF9 protein interaction inhibition. P42568. AlphaScreen, biotin-AF4 peptide binding to FLAG-AF9. inhibition, % at 10 µM. actives 0.47% (n = 350,000);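 active = every replicate reaching a set inhibition limit, whatever the replicate mean, cut at about 25% in these data; inconclusive = mean inhibition reaches that limit but some replicates miss it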;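 also: 0% = plate neutral control median and 100% = total signal loss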
CaV13 FRET inh – Disruptors of the CACNA1D IQ motif to Ca2+-dependent inactivation inhibitor domain association, primary screening, Förster resonance energy transfer in intact living …; HEK cells, CFP/YFP FRET ICDI-IQ, plate reader, 10 min; percent FRET-ratio fall versus neutral wells; inhibition, % at 12.3 µM; actives 0.098% (n = 340,000); AID 743397;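 active = mean replicate inhibition of at least 30% and at least 1% of replicates passing that level; inconclusive = only one of the two criteria is met; inactive = neither criterion is met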;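 also: 0% = median of the neutral control wells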
DENV2 CPE – DENV2-induced cell death inhibition; actives 1.7% (n = 350,000); CPE inhibition, % at 9.99 µM; DENV2-infected cells, cytopathic effect rescue, plate reader; in the data active = CPE inhibition above about 20%, passing the limit was not always enough; inconclusive = no clear call, values can overlap the other calls; tested in BHK-21 cells;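 also: 0% = median of neutral control wells and 100% = median of positive control wells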
* hit, by the source's call; ! = repeats disagree. This is a sample that favours compounds with a hit; in the whole collection about 2.7% have one here.

For COc1ccc(C#Cc2ccc([C@@H]3[C@H](CO)N4C(=O)CN(C(=O)c5ccncc5)C[C@@H]34)cc2)cc1 the results were SIRT5 inh 5, S100A4 MyoIIA 11, MLL AF4-AF9 inh 0 and DENV2 CPE -5.
O=C(C[C@H]1C[C@H]2c3cc(NC(=O)NC4CCCCC4)ccc3O[C@H]2[C@@H](CO)O1)NC1CCCC1 was read as SIRT5 inh 2, S100A4 MyoIIA 0, MLL AF4-AF9 inh -7 and DENV2 CPE 4.
Screening CO[C@H]1CN(C)C(=O)c2cc(NC(C)=O)ccc2OC[C@@H](C)N(C(=O)Cc2ccccn2)C[C@@H]1C returned SIRT5 inh 0, S100A4 MyoIIA 7, MLL AF4-AF9 inh 29* and DENV2 CPE -3.
For COc1ccc(C[C@H]2CCn3cc(nn3)COC[C@@H](C(C)C)NC2=O)cc1 the results were SIRT5 inh 4, S100A4 MyoIIA 67, MLL AF4-AF9 inh -1 and DENV2 CPE 1.
`O=C(c1ccccn1)N1CC2(C1)[C@H](c1ccccc1)[C@@H](CO)N2Cc1ccc(F)cc1` gave SIRT5 inh 0, S100A4 MyoIIA -13, MLL AF4-AF9 inh 0 and DENV2 CPE 39*.
`C[C@@H]1CN([C@@H](C)CO)C(=O)c2cc(-c3ccccc3)cnc2O[C@H]1CN(C)C(=O)C1CCCCC1` gave SIRT5 inh -2, S100A4 MyoIIA 11, MLL AF4-AF9 inh 1 and DENV2 CPE 51*.
For C[C@H](CO)N1C[C@H](C)[C@H](CN(C)Cc2cccnc2)Oc2cc(C#CC3CCCCC3)ccc2S1(=O)=O the results were SIRT5 inh 12*, S100A4 MyoIIA -10, MLL AF4-AF9 inh 4 and DENV2 CPE -3.
For COc1cccc(C(=O)Nc2ccc3c(c2)OC[C@@H](C)NC[C@H](C)[C@H](OC)CN(C)C3=O)c1 the results were SIRT5 inh 5, S100A4 MyoIIA 14, MLL AF4-AF9 inh -4 and DENV2 CPE 5.
COc1cccc(C#Cc2cnc3c(c2)C(=O)N([C@H](C)CO)C[C@H](C)[C@H](CN(C)C)O3)c1 was read as SIRT5 inh -1, S100A4 MyoIIA 0, MLL AF4-AF9 inh 2 and DENV2 CPE 3.
`C[C@@H]1CCCCO[C@@H](CN(C)S(=O)(=O)c2ccc(Cl)cc2)[C@H](C)CN([C@H](C)CO)C(=O)c2cc(NC(=O)C3CCCCC3)ccc2O1` gave SIRT5 inh 7, S100A4 MyoIIA -3, MLL AF4-AF9 inh 1 and DENV2 CPE 16.
Screening COCC#Cc1ccc2c(c1)O[C@@H](CN(C)C(=O)C1CCC1)[C@@H](C)CN([C@@H](C)CO)S2(=O)=O returned SIRT5 inh 1, S100A4 MyoIIA -8, MLL AF4-AF9 inh -3 and DENV2 CPE -11.
`CCOc1cccc(C2NC(=S)NC(C)=C2C(=O)Nc2ccccc2)c1` (configuration not stated) gave CaV13 FRET inh -4.
For CCN(CC)C(=O)C1=C(C)N(CCCN2CCCC2=O)C(=O)C(CC(=O)NCC2CCCCC2)C1 (configuration not stated) the results were SIRT5 inh -9, S100A4 MyoIIA 3, MLL AF4-AF9 inh -2, CaV13 FRET inh -10 and DENV2 CPE 74*.
O=C(Nc1ccccc1)N1C[C@H]2[C@@H](c3ccccc31)[C@H](CO)N2Cc1ccccc1 was read as SIRT5 inh -4, S100A4 MyoIIA 3, MLL AF4-AF9 inh 2 and DENV2 CPE 57*.
Screening Cc1ccc(S(=O)(=O)N(C)C[C@@H]2OCCCC[C@H](C)Oc3ccc(NS(=O)(=O)c4ccc(F)cc4)cc3C(=O)N([C@H](C)CO)C[C@H]2C)cc1 returned SIRT5 inh 22*, S100A4 MyoIIA -14, MLL AF4-AF9 inh -1 and DENV2 CPE 8.
`Cc1c(C(=O)N(Cc2ccc(N(C)C)cc2)C2CCS(=O)(=O)C2)oc2ccccc12` (configuration not stated) gave SIRT5 inh 0, S100A4 MyoIIA 0, MLL AF4-AF9 inh 61*, CaV13 FRET inh 6 and DENV2 CPE -1.
Screening Cc1noc(C)c1NC(=O)N(C)C[C@@H]1Oc2ccc(NC(=O)Nc3ccc(C(F)(F)F)cc3)cc2CC(=O)N([C@H](C)CO)C[C@@H]1C returned SIRT5 inh 4, S100A4 MyoIIA -3, MLL AF4-AF9 inh 0 and DENV2 CPE -9.
COc1ccc(OCCOC(=O)CN2C(=O)NC3(CCCC3)C2=O)cc1 was read as SIRT5 inh -7, S100A4 MyoIIA -1, MLL AF4-AF9 inh 0, CaV13 FRET inh -5 and DENV2 CPE inconclusive.
Screening CCC(=O)Nc1ccc2c(c1)C(=O)N(C)C[C@H](OC)[C@@H](C)CN(C(C)=O)[C@@H](C)CO2 returned SIRT5 inh -3, S100A4 MyoIIA -3, MLL AF4-AF9 inh 2 and DENV2 CPE 54*.
COc1ccc(S(=O)(=O)N(C)C[C@H]2OCCCC[C@H](C)Oc3ccc(NS(=O)(=O)c4ccc(F)cc4)cc3C(=O)N([C@H](C)CO)C[C@@H]2C)cc1 was read as SIRT5 inh 18*, S100A4 MyoIIA -76, MLL AF4-AF9 inh 0 and DENV2 CPE -1.
Screening COc1ccccc1-c1cnc2c(c1)C(=O)N([C@H](C)CO)C[C@@H](C)[C@@H](CN(C)Cc1cncnc1)O2 returned SIRT5 inh -5, S100A4 MyoIIA 6, MLL AF4-AF9 inh -3 and DENV2 CPE -7.
CCN1CC(=O)N2[C@H](CO)[C@@H](c3ccc(Br)cc3)[C@@H]2C1 was read as SIRT5 inh -1, S100A4 MyoIIA 12, MLL AF4-AF9 inh 0 and DENV2 CPE 4.
CCCN1C[C@H](C)[C@@H](OC)CN(C)C(=O)c2cc(NC(=O)c3ccccc3)ccc2OC[C@H]1C was read as SIRT5 inh 2, S100A4 MyoIIA -22, MLL AF4-AF9 inh 1 and DENV2 CPE -5.
`O=C(C[C@@H]1C=C[C@H](NC(=O)Nc2ccc(F)cc2)[C@@H](CO)O1)NCCN1CCCC1` gave SIRT5 inh 5, S100A4 MyoIIA -6, MLL AF4-AF9 inh 5 and DENV2 CPE 1.
Screening Cc1noc(C)c1NC(=O)N(C)C[C@@H]1Oc2ncc(Br)cc2C(=O)N([C@@H](C)CO)C[C@H]1C returned SIRT5 inh 30*!, S100A4 MyoIIA -8, MLL AF4-AF9 inh -2, CaV13 FRET inh -4 and DENV2 CPE -3.
Screening CCN(C(=O)N(CC)c1ccccc1)c1ccccc1 returned S100A4 MyoIIA 1 and DENV2 CPE 20*.
For CCN1CCc2c(sc(NC(=O)c3ccc(S(=O)(=O)N(C)CC4CCCO4)cc3)c2C(N)=O)C1 (configuration not stated) the results were SIRT5 inh 24*, S100A4 MyoIIA 2, MLL AF4-AF9 inh 3, CaV13 FRET inh -7 and DENV2 CPE -2.
Screening CO[C@H]1CN(C)C(=O)c2ccc(NC(=O)c3ccccc3F)cc2OC[C@H](C)NC[C@@H]1C returned SIRT5 inh 2, S100A4 MyoIIA 126*, MLL AF4-AF9 inh -3 and DENV2 CPE -4.
COc1ccccc1-c1ccc2c(c1)O[C@@H](CN(C)S(=O)(=O)c1ccc(F)cc1)[C@H](C)CN([C@@H](C)CO)S2(=O)=O was read as SIRT5 inh 11, S100A4 MyoIIA -22, MLL AF4-AF9 inh 1 and DENV2 CPE 9.
